Results reported in ChEMBL document CHEMBL1146084, “Discovery of orally efficacious melanin-concentrating hormone receptor-1 antagonists as antiobesity agents. Synthesis, SAR, and biological evaluation of bicyclo[3.1.0]hexyl ureas” (J Med Chem, 2006).

Tests used:
[1] = AUC (0-6h) in rat at 10 mg/kg, po; format: ADME, organism-based, Plasma; design: time < 6 hr, dose 10 mg/kg, route oral; details: plasma
[2] = target: T1, Melanin-concentrating hormone receptor 1 (Homo sapiens, UniProt Q99705); assay: Displacement of [125I]MCH from human MCHR1 expressed in CHO cell; format: cell-based
T1 sequence (Q99705 whole entry): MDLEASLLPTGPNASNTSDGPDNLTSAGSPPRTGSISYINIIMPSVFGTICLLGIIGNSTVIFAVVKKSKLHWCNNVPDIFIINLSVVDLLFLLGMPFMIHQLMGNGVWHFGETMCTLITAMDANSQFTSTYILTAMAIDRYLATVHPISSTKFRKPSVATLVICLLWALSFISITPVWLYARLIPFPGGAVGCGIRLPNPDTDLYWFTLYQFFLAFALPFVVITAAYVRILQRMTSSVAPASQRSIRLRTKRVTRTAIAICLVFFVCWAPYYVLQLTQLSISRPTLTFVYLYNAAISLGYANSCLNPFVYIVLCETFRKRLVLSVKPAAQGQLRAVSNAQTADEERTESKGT

[3] = target: T1, Melanin-concentrating hormone receptor 1; assay: Inhibition of MCH-mediated calcium influx in CHO cells expressing human MCHR1 by FLIPR assay; format: functional, cell-based
Method in brief: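 After two washes, treated with vehicle (buffer, 2% DMSO) or compound, then stimulated with 30 nM MCH; intracellular Ca²⁺ change read by FLIPR.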

[4] = target: Melanin-concentrating hormone receptor 1 (Mus musculus) (UniProt Q8JZL2); assay: Receptor occupancy ex vivo by displacement of [125I]S36057 binding from MCHR1 in C57BL/6N mouse brain after 6 hrs at 30 mg/kg, po; format: functional, organism-based; design: dose 30 mg/kg
Melanin-concentrating hormone receptor 1 (Mus musculus), sequence (Q8JZL2 whole entry): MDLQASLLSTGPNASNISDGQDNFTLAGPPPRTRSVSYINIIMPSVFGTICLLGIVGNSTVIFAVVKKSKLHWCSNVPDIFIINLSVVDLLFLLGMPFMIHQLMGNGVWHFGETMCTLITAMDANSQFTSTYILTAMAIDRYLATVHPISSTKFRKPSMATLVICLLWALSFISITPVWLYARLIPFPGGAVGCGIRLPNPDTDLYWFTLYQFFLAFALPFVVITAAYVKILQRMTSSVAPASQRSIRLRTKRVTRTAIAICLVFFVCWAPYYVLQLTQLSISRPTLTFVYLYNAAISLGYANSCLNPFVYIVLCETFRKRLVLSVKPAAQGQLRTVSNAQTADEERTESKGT
Method in brief: (§1)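 Male C57Bl/6NCrl:BR mice given vehicle (HPβCD) or compound orally; killed by CO2 at 6 or 24 h post-dose (chronic studies: 24 h after last daily dose, n = 3/group). 16 µm frozen caudate putamen sections incubated 30 min at room temperature with 700 pM [125I]-S36057 in MCH-R1 binding buffer; 1 µM MCH defines nonspecific binding. Phosphorimager quantitation; % inhibition versus vehicle.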

[5] = target: Melanin-concentrating hormone receptor 1 (Mus musculus) (UniProt Q8JZL2); assay: Receptor occupancy ex vivo by displacement of [125I]S36057 binding from MCHR1 in C57BL/6N mouse brain after 24 hrs at 30 mg/kg, po; format: functional, organism-based; design: dose 30 mg/kg; method in brief: as §1
Mus musculus [6] = assay: Reduction of food intake in orally dosed C57BL/6N DIO mouse after 24 hrs at 30 mg/kg relative to control; format: functional; details: route oral
Method in brief: (§2)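 Male C57Bl/6NCrl:BR mice made obese on a 45%-fat diet, individually housed, 12 h light/dark, 22 °C; acclimated to oral 20% hydroxypropyl-β-cyclodextrin vehicle for 2-3 days. Single oral 30 mg/kg dose in 20% HPβCD; food intake weighed to 0.01 g at 2, 6 and 24 h, expressed as % of vehicle ± SEM.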

Mus musculus [7] = assay: Reduction of food intake in orally dosed C57BL/6N DIO mouse after 2 hrs at 30 mg/kg relative to control; format: functional; details: route oral; method in brief: as §2
Mus musculus [8] = assay: Reduction of food intake in orally dosed C57BL/6N DIO mouse after 6 hrs at 30 mg/kg relative to control; format: functional; details: route oral; method in brief: as §2

| Compound | AUC(0-t) at 6 h [1] [ng·h/mL] | Ki [2] [nM] | Activity [4] [%] | Activity [5] [%] | further results |
| --- | --- | --- | --- | --- | --- |
| N#Cc1cccc([C@]23CC[C@@H](N(CCN4CCCC4)C(=O)Nc4ccc(F)c(Cl)c4)[C@H]2C3)c1 (relative stereo) | 822 |  |  |  |  |
| COc1ccc([C@]23CC[C@@H](N(CCCN4CCN(C)CC4)C(=O)Nc4ccc(F)c(C(F)(F)F)c4)[C@H]2C3)cc1 (relative stereo) | 438 | 2.8 | 100 | 7 | Kb [3]: 9 nM |
| CN1CCN(CCCN(C(=O)Nc2ccc(F)c(C(F)(F)F)c2)[C@@H]2CC[C@]3(c4ccc(F)c(C#N)c4)C[C@H]23)CC1 (relative stereo) | 3080 | 4 | 81 | 36 |  |
| CN1CCN(CCCN(C(=O)Nc2ccc(F)c(Cl)c2)[C@@H]2CC[C@]3(c4cccc(OC(F)(F)F)c4)C[C@H]23)CC1 (relative stereo) | 504 | 29 | 39 | 12 |  |
| CN1CCN(CCN(C(=O)Nc2ccc(F)c(C(F)(F)F)c2)[C@@H]2CC[C@]3(c4cccc(C#N)c4)C[C@H]23)CC1 (relative stereo) | 1460 |  | 53 |  |  |
| CN1CCN(CCCN(C(=O)Nc2ccc(F)c(Cl)c2)[C@H]2CC[C@@H](c3cccc(C#N)c3)C2)CC1 (relative stereo) |  | 2190 |  |  |  |
| CN1CCN(CCCN(C(=O)Nc2ccc(F)c(Cl)c2)[C@@H]2CC[C@]3(c4cccc(NS(C)(=O)=O)c4)C[C@H]23)CC1 (relative stereo) |  | 394 |  |  |  |
| Cc1cccc([C@]23CC[C@@H](N(CCCN4CCN(C)CC4)C(=O)Nc4ccc(F)c(Cl)c4)[C@H]2C3)c1 (relative stereo) |  | 33 | 0 | 4 |  |
| CN1CCN(CCCN(C(=O)Nc2ccc(F)c(Cl)c2)[C@@H]2CC[C@]3(c4ccc(S(C)(=O)=O)cc4)C[C@H]23)CC1 (relative stereo) | 2340 | 9.3 | 8 |  |  |
| N#Cc1cccc([C@]23CC[C@@H](N(CCN4CCCCC4)C(=O)Nc4ccc(F)c(Cl)c4)[C@H]2C3)c1 (relative stereo) | 999 |  | 57 |  |  |
| CN1CCN(CCCN(C(=O)Nc2ccc(F)c(C(F)(F)F)c2)[C@@H]2CC[C@]3(c4cccc(F)c4)C[C@H]23)CC1 (relative stereo) | 888 | 2.3 | 85 | 10 |  |
| CS(=O)(=O)c1ccc([C@]23CC[C@@H](N(CCCN4CCCC4=O)C(=O)Nc4ccc(F)c(Cl)c4)[C@H]2C3)cc1 (relative stereo) |  | 1620 |  |  |  |
| CN1CCN(CCCN(C(=O)Nc2ccc(F)c(Cl)c2)[C@@H]2CC[C@]3(c4cccc(F)c4)C[C@H]23)CC1 (relative stereo) | 722 | 3.3 | 73 | 0 |  |
| N#Cc1cccc([C@]23CC[C@@H](N(CCN4CC[C@@H](O)C4)C(=O)Nc4ccc(F)c(Cl)c4)[C@H]2C3)c1 (stereo in doubt; (+)-23c) |  |  | 32 |  |  |
| CN1CCN(CCCN(C(=O)Nc2ccc(F)c(Cl)c2)[C@@H]2CC[C@]3(c4cc(F)cc(F)c4)C[C@H]23)CC1 (relative stereo) | 2740 | 7 | 65 | 0 |  |
| CS(=O)(=O)c1ccc([C@]23CC[C@@H](N(CC4CCN(S(C)(=O)=O)CC4)C(=O)Nc4ccc(F)c(Cl)c4)[C@H]2C3)cc1 (relative stereo) |  | 974 |  |  |  |
| CC(=O)Nc1cccc([C@]23CC[C@@H](N(CCCN4CCN(C)CC4)C(=O)Nc4ccc(F)c(Cl)c4)[C@H]2C3)c1 (relative stereo) |  |  | 18 | 0 |  |
| CN1CCN(CCCN(C(=O)Nc2ccc(F)c(Cl)c2)[C@@H]2CC[C@]3(c4cccc(Cl)c4)C[C@H]23)CC1 | 436 |  |  |  |  |

| Compound | AUC(0-t) at 6 h [1] [ng·h/mL] | Ki [2] [nM] | Activity [4] [%] | Activity [5] [%] | further results |
| --- | --- | --- | --- | --- | --- |
| CN1CCN(CCCN(C(=O)Nc2ccc(F)c(Cl)c2)[C@@H]2CC[C@]3(c4cccnc4)C[C@H]23)CC1 (relative stereo) |  |  | 25 | 11 |  |
| N#Cc1ccc([C@]23CC[C@@H](N(CCCN4CCNCC4)C(=O)Nc4ccc(F)c(C(F)(F)F)c4)[C@H]2C3)cc1 (relative stereo) | 3470 | 8 | 27 | 0 | Kb [3]: 9 nM |
| CN1CCN(CCCN(C(=O)Nc2ccc(F)c(Cl)c2)[C@@H]2CC[C@]3(c4ccccc4)C[C@H]23)CC1 (relative stereo) | 1130 |  | 79 | 0 |  |
| CN1CCN(CCCCN(C(=O)Nc2ccc(F)c(C(F)(F)F)c2)[C@@H]2CC[C@]3(c4cccc(C#N)c4)C[C@H]23)CC1 (relative stereo) | 1680 |  | 85 |  | Food intake (% of vehicle control) (Mus musculus [6]): 89.1%; Food intake (% of vehicle) (Mus musculus [7]): 81.1%; Food intake (% of vehicle control) (Mus musculus [8]): 81.6% |
| CN1CCN(CCCN(C(=O)Nc2ccc(F)c(Cl)c2)[C@@H]2CC[C@]3(c4ccsc4)C[C@H]23)CC1 (relative stereo) |  | 13 | 25 | 12 |  |
| N#Cc1cccc([C@@]23CC[C@H](N(CCN4CCCC4)C(=O)Nc4cc(Cl)cc(Cl)c4)[C@@H]2C3)c1 | 1490 | 15 | 69 |  |  |
| CN1CCN(CCCN(C(=O)Nc2ccc(F)c(Cl)c2)[C@@H]2CC[C@]3(c4cccc(S(C)(=O)=O)c4)C[C@H]23)CC1 (relative stereo) |  | 727 |  |  |  |
| CN1CCN(CCCN(C(=O)Nc2ccc(F)c(Cl)c2)[C@@H]2CC[C@]3(c4ccc(F)c(F)c4)C[C@H]23)CC1 (relative stereo) | 1610 | 4.4 | 97 | 0 |  |
| CN1CCN(CCCN(C(=O)Nc2ccc(F)c(Cl)c2)[C@@H]2CC[C@@H](c3cccc(C#N)c3)C2)CC1 (relative stereo) |  | 161 |  |  |  |
| CN1CCN(CCCN(C(=O)Nc2ccc(F)c(C(F)(F)F)c2)[C@@H]2CC[C@]3(c4ccc(F)cc4)C[C@H]23)CC1 (relative stereo) | 2170 | 1.8 | 100 | 29 | Kb [3]: 15 nM |
| CN1CCN(CCCN(C(=O)Nc2ccc(F)c(C(F)(F)F)c2)[C@@H]2CC[C@]3(c4ccc(C#N)c(F)c4)C[C@H]23)CC1 (relative stereo) | 1660 | 3.5 | 100 | 6 |  |
| N#Cc1cccc([C@]23CC[C@@H](N(CCCCN4CCCCC4)C(=O)Nc4ccc(F)c(C(F)(F)F)c4)[C@H]2C3)c1 (relative stereo) | 1160 |  | 72 |  | Food intake (% of vehicle control) (Mus musculus [6]): 102%; Food intake (% of vehicle) (Mus musculus [7]): 92%; Food intake (% of vehicle control) (Mus musculus [8]): 101.1% |
| CN1CCN(CCCN(C(=O)Nc2ccc(F)c(Cl)c2)[C@@H]2CC[C@]3(c4cccc(N)c4)C[C@H]23)CC1 (relative stereo) |  | 10 | 37 | 17 |  |
| CC(C)CN1CCN(CCN(C(=O)Nc2ccc(F)c(C(F)(F)F)c2)[C@@H]2CC[C@]3(c4cccc(C#N)c4)C[C@H]23)CC1 (relative stereo) | 140 |  | 40 |  |  |
| COc1cccc([C@]23CC[C@@H](N(CCCN4CCN(C)CC4)C(=O)Nc4ccc(F)c(C(F)(F)F)c4)[C@H]2C3)c1 (relative stereo) | 571 | 2.9 | 73 | 0 | Kb [3]: 8 nM |
| N#Cc1cccc([C@]23CC[C@@H](N(CCN4CC[C@@H](O)C4)C(=O)Nc4ccc(F)c(Cl)c4)[C@H]2C3)c1 (stereo in doubt; (-)-23d) |  |  | 57 |  |  |
| N#Cc1cccc(C2=CC(N(CCN3CCCC3)C(=O)Nc3cc(Cl)cc(Cl)c3)CC2)c1 (configuration not stated) |  | 605 |  |  |  |
